According to PMC6544531 (Nature chemistry, 2019):
“Also recorded” adds a separate entry of the source.

Legend:
[1] = test system: YnGG labeling of farnesylated substrates in EA.hy926 cells; assay type: cell-based, human
Summary of the method: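 Human EA.hy926 cells given an FTase inhibitor over a range of concentrations and labeled with YnF or YnGG in parallel. Probe incorporation was quantified proteome-wide by spike-in SILAC chemical proteomics. Changes in the YnF/YnGG incorporation ratio were compared with loss of YnF labeling across concentrations. Points are mean of n=3 ± standard deviation.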

[2] = test system: farnesylated substrates (YnF labeling) in EA.hy926 cells; assay type: cell-based, human; details: for mean in-cell IC50 response (YnF labeling of farnesylated substrates): 10 µM YnF, 1 h inhibitor pre-incubation + 8 h
Summary of the method: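 EA.hy926 endothelial cells labeled with alkyne prenyl probe alongside increasing concentrations of prenyl transferase inhibitor. Lysates were spiked with a heavy SILAC standard, a lysate dual-labeled with 13C615N4-Arg/13C615N2-Lys (R10K8) plus the same probe. Probe-labeled proteins were quantified against this standard by spike-in SILAC chemical proteomics, giving dose-response curves per farnesylated substrate.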

EA.hy926 cells = experiment: Cell toxicity observed during cell treatment; assay type: cell-based, human; details: data not shown
FTase = FTase (Rattus norvegicus, UniProt Q02293+Q04631); details: read-out: IC50 (weak FTI); cited from earlier work
Sequence of FTase (Q02293 whole entry, one chain of several): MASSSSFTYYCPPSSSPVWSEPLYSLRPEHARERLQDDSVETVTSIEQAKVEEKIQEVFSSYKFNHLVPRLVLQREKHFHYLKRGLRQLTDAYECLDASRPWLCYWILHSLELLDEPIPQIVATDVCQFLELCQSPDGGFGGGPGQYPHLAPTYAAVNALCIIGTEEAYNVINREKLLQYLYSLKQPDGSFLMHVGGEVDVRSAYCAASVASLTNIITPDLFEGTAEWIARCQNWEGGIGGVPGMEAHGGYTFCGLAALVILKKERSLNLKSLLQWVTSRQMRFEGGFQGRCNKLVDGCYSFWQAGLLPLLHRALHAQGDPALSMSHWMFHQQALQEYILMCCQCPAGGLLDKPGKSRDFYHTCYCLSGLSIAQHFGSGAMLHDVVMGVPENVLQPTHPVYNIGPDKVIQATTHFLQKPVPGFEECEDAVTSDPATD

Row | SMILES | concentration of maximum increase in YnGG labeling of KRAS ([1]; KRAS) [nM] | concentration of maximum increase in YnGG labeling of NRAS ([1]; NRAS) [nM] | concentration of maximum increase in YnGG labeling of RRAS2 ([1]; RRAS2) [nM] | selectivity at the whole proteome level [2] | mean in-cell IC50 response (YnF labeling of farnesylated substrates) [2] | concentration above which acute cell toxicity was evident (EA.hy926 cells) [µM] | impact on farnesylation (YnF labeling) ([2]; up to the highest concentration tested (10 µM)) | IC50 (FTase) [µM]
1 | Cn1cncc1[C@@](N)(c1ccc(Cl)cc1)c1ccc2c(c1)c(-c1cccc(Cl)c1)cc(=O)n2C [Tipifarnib] | 10 | 5 | 1 | excellent selectivity | low nanomolar |  |  | 
2 | CCCC[C@@H](C)/C=C(C)/C=C(\C)C(=O)NC1=C[C@@](O)(/C=C/C=C/C=C/C(=O)NC2=C(O)CCC2=O)[C@@H]2O[C@@H]2C1=O [Manumycin A] |  |  |  |  |  | > 10 | no evidence that Manumycin A impacted farnesylation; also recorded: insensitive | 5
3 | COC(=O)[C@H](CCSC)NC(=O)c1ccc(NC[C@@H](N)CS)cc1-c1ccccc1 [FTI-277] |  |  |  | excellent selectivity | micromolar |  |  | 
